Test results: article PMC5992016 (Movement disorders : official journal of the Movement …, 2018)
Where a name gives a salt, the structure may show the parent alone.

What was measured:
[1] = tested on: L-Dopa-induced dyskinesias in MPTP-treated macaques; assay: Acute co-administration with s.c. L-Dopa: LID scores; type: in vivo, Macaca fascicularis; conditions: L-Dopa optimal dose s.c.; amantadine 5 or 10 mg/kg s.c.
Outline: (§1)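 Used MPTP macaques (3 male, 2 female) on oral carbidopa/levodopa maintenance. Optimal s.c. L-Dopa methyl ester dose (MDS reduction 50–75%) was set per animal, with benserazide at one quarter. Amantadine or test compound (DMSO/cremophor) or vehicle was given s.c. just before. Blinded live and video scoring ran off-state, then from 30 min every 20 min. Part II: peak (50 min) and summed total. Part I: MDS AUC. Triplicate runs were averaged.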

[2] = tested on: hand movement speed in MPTP-treated macaques; assay: Acute co-administration with s.c. L-Dopa: Klüver board test; type: in vivo, Macaca fascicularis
[3] = tested on: parkinsonian motor disability in MPTP-treated macaques; assay: Acute co-administration with s.c. L-Dopa: motor disability scores; type: in vivo, Macaca fascicularis; conditions: amantadine 5 and 10 mg/kg s.c.
Outline: as §1

[4] = tested on: AIMs (abnormal involuntary movements) in rodents; conditions: cited from earlier work; for effect on AIMs in rodents: inhibitor of PDEs 5, 6 and 9

## NC12CC3CC(CC(C3)C1)C2 [amantadine, amantadine hydrochloride]
[1]
  effect on LID compared with MR1916: similar
[2]; L-Dopa optimal dose s.c., amantadine 10 mg/kg s.c.
  movement speed (time) in KBT in the on state: increased
[2]; L-Dopa suboptimal dose s.c., highest dose (MR1916 0.05 mg/kg, amantadine 10 mg/kg s.c.)
  movement speed (time) in KBT: increased
[3]; L-Dopa optimal dose s.c.
  effect on MDS in the on state: significantly increased MDS
[3]; L-Dopa suboptimal dose s.c.
  effect on MDS: reduced the beneficial effect of L-Dopa on MDS

## CCCOc1ccccc1-c1nc2nn[nH]c2c(=O)[nH]1 [zaprinast]
[4]
  effect on AIMs in rodents: improves AIMs

## FC(F)(F)Cn1cc(-c2ccncc2)c(-c2ccc(OCc3ccc4ccccc4n3)cc2)n1 [TP-10]
[4]; preliminary tests
  antidyskinetic effects in rodents: antidyskinetic effects

## CCCOc1ccc(S(=O)(=O)N2CCN(CC)CC2)cc1-c1nc2c(CC)n(Cc3ccccn3)nc2c(=O)[nH]1 [UK343664]
[4]
  effect on AIMs in rodents: improves AIMs
